Broadly, the logP is a log measure of how a compound divides between an organic and an aqueous phase. A lower logP goes with a more hydrophilic compound.

Structures are written as SMILES. Activity calls are given as the source filed them. No cut-off for these calls is given here.

The values below come from ChEMBL document CHEMBL1275344, “Synthesis and antimalarial assessment of a new series of orally active amino-functionalized spiro 1,2,4-trioxanes” (J Med Chem, 2010).

Series [1] relates to Plasmodium yoelii nigeriensis. Description: Antimalarial activity against multidrug-resistant Plasmodium yoelii nigeriensis infected in Swiss mice (Mus musculus) assessed as curated mice (Mus musculus) at 96 mg/kg, peroral for 4 days. The format is functional, organism-based. Further details: dose 96 mg/kg. The method in brief: (§1)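 Swiss mice of either sex (20 ± 2 g) inoculated intraperitoneally with 1 × 10⁶ MDR P. yoelii nigeriensis parasites on day 0. Five mice per dose group, dosed orally in groundnut oil (0.1 mL), in two divided doses daily from day 0 to 3. Thin blood smears read on day 4, then twice weekly to day 28. Mice without patent infection by day 28 counted as cured. β-Arteether was the positive control.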

Series [2] can be described thus: Lipophilicity, log P of the compound. The format is physicochemical. The following applies: octanol/water.
Series [3] has as its system Plasmodium yoelii nigeriensis. Description: Antimalarial activity against multidrug-resistant Plasmodium yoelii nigeriensis infected in Swiss mice (Mus musculus) assessed as suppression of parasitaemia at 96 mg/kg, perorally for 4 days relative to control. The format is functional. The following applies: route oral. The method in brief:
(§2)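 Swiss mice of either sex (20 ± 2 g) infected intraperitoneally with 1 × 10⁶ MDR P. yoelii nigeriensis parasites on day 0. Five mice per dose group, given oral doses in groundnut oil, twice daily on days 0–3. Parasitaemia read from day-4 thin blood smears. Suppression = [(C − T)/C] × 100, with C and T the control and treated parasitaemia. 100% means no parasites seen in 50 oil-immersion fields.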

In series [4] the test system is Plasmodium yoelii nigeriensis. Nature of the series: Antimalarial activity against multidrug-resistant Plasmodium yoelii nigeriensis infected in Swiss mice (Mus musculus) assessed as suppression of parasitaemia at 48 mg/kg, peroral for 4 days relative to control. The format is functional. The following applies: route oral. The method in brief:
as §2

Series [5] concerns Plasmodium yoelii nigeriensis. Description: Antimalarial activity against multidrug-resistant Plasmodium yoelii nigeriensis infected in Swiss mice (Mus musculus) assessed as curated mice (Mus musculus) at 48 mg/kg, peroral for 4 days. The format is functional, organism-based. Also noted: dose 48 mg/kg. In short, it runs like this:
as §1

With `C=C(c1cccc2ccccc12)C1CCC2(CC1)COC(Nc1ccc(F)cc1)OO2` (centres undefined), the outcome in series [1] was Active. This molecule also registered a log partition coefficient (logP) in series [2] of 5.75. The Activity in series [3] and in series [4] was 100% throughout.

Turning to `C=C(c1cccc2ccccc12)C1CCC2(CC1)COC(Nc1cccc(C(F)(F)F)c1)OO2` (centres undefined), the result in series [1] was Active. In series [2], this molecule showed a logP of 6.51. The Activity in series [3] and in series [4] was 100% in each case.

Regarding `C=C(c1cccc2ccccc12)C1CCC2(CC1)COC(Nc1ccccc1-c1ccccc1)OO2` (centres undefined), in series [1], the outcome was Active. This molecule also displayed a lipophilicity (logP) in series [2] of 7.26. For the same molecule, the Activity in series [3] and in series [4] was 100% throughout.

Regarding `C=C(c1ccc2ccccc2c1)C1CCC2(CC1)COC(Nc1ccc(OC)cc1)OO2` (centres undefined), the result in series [1] was Active. In series [2], this molecule returned a logP of 5.46. Besides, the Activity in series [3] and in series [4] was 100% throughout.

As to `C=C(c1cccc2ccccc12)C1CCC2(CC1)COC(Nc1ccccc1)OO2` (centres undefined), in series [1], the outcome was Active. The logP in series [2] is 5.59. The Activity in series [3] and in series [4] was 100% in each case.

Regarding `C=C(c1ccc2c(c1)Cc1ccccc1-2)C1CCC2(CC1)COC(Nc1ccc(F)cc1)OO2` (centres undefined), the outcome in series [1] was Active. For the same molecule, in series [2], the logP is 6.48. Also, the Activity in series [3] and in series [4] was 100% throughout.

For the molecule `C=C(c1ccc2ccccc2c1)C1CCC2(CC1)COC(Nc1ccccc1)OO2` (centres undefined), the result in series [1] was Active. The logP in series [2] was determined as 5.59. In addition, the Activity in series [3] and in series [4] was 100% each time.

For the molecule `C=C(c1ccc2c(c1)Cc1ccccc1-2)C1CCC2(CC1)COC(Nc1ccc(C)cc1)OO2` (centres undefined), the result in series [1] was Active. This molecule also yielded a log partition coefficient (logP) in series [2] of 6.81. Besides, the Activity in series [3] and in series [4] was 100% in each case.

With `C=C(c1ccc2ccccc2c1)C1CCC2(CC1)COC(Nc1cccc(C(F)(F)F)c1)OO2` (centres undefined), in series [1], the result was Active. The molecule also came in with a logP in series [2] of 6.51. Moreover, the Activity in series [3] and in series [4] was 100% throughout.

In turn, `C=C(c1cccc2ccccc12)C1CCC2(CC1)COC(Nc1ccc(C)cc1)OO2` (centres undefined) gave a logP in series [2] of 6.08. Further, the Activity in series [3] and in series [4] was 100% each time.

Regarding `C=C(c1ccc2ccc3ccccc3c2c1)C1CCC2(CC1)COC(Nc1cc(Cl)cc(Cl)c1)OO2` (centres undefined), in series [1], the result was Active. This molecule displayed a log partition coefficient (logP) in series [2] of 7.7. Moreover, the figures for the Activity in series [3] and in series [4] were 100% and 62.5%, respectively.

For the molecule `C=C(c1ccc2ccc3ccccc3c2c1)C1CCC2(CC1)COC(Nc1cccc(C(F)(F)F)c1)OO2` (centres undefined), the outcome in series [1] was Active. In series [5], the outcome was inactive. The logP in series [2] is 7.51. Besides, the Activity in series [3] and in series [4] was 100% throughout.

Turning to `C=C(c1cccc2ccccc12)C1CCC2(CC1)COC(Nc1cc(Cl)cc(Cl)c1)OO2` (centres undefined), the result in series [1] was Active. The molecule further registered a logP in series [2] of 6.71. Moreover, the Activity in series [3] and in series [4] was 100% in each case.

In the case of `C=C(c1cccc2ccccc12)C1CCC2(CC1)COC(Nc1ccc(C(F)(F)F)cc1)OO2` (centres undefined), the result in series [1] was Active. The logP in series [2] worked out at 6.51. The Activity in series [3] and in series [4] was 100% throughout.

With `C=C(c1ccc2ccc3ccccc3c2c1)C1CCC2(CC1)COC(Nc1ccc(Cl)cc1)OO2` (centres undefined), the outcome in series [1] was Active. For the same molecule, the logP in series [2] came to 7.14. For the same molecule, the Activity in series [3] was found to be 100%; in series [4], 76.9%.

`C=C(c1cccc2ccccc12)C1CCC2(CC1)COC(Nc1ccc(Cl)cc1)OO2` (centres undefined) yielded a log partition coefficient (logP) in series [2] of 6.15. In addition, the Activity in series [3] and in series [4] was 100% in each case.

Turning to `C=C(c1ccc2ccccc2c1)C1CCC2(CC1)COC(Nc1cc(Cl)cc(Cl)c1)OO2` (centres undefined), in series [1], the result was Active. In series [2], the lipophilicity (logP) came out at 6.71. Further, the Activity in series [3] and in series [4] was 100% in each case.

Regarding `C=C(c1ccc2c(c1)Cc1ccccc1-2)C1CCC2(CC1)COC(Nc1cc(Cl)cc(Cl)c1)OO2` (centres undefined), the result in series [1] was inactive. This molecule also came in with a lipophilicity (logP) in series [2] of 7.44. Further, the Activity in series [3] turned out to be 100%.

For `C=C(c1cccc2ccccc12)C1CCC2(CC1)COC(Nc1ccc(OC)cc1)OO2` (centres undefined), the outcome in series [1] was Active. Moreover, the log partition coefficient (logP) in series [2] was 5.46. The Activity in series [3] and in series [4] was 100% in each case.

For the molecule `C=C(c1ccc2c(c1)Cc1ccccc1-2)C1CCC2(CC1)COC(Nc1ccc(C(F)(F)F)cc1)OO2` (centres undefined), the outcome in series [1] was Active. The molecule further came in with a logP in series [2] of 7.25. The Activity in series [3] and in series [4] was 100% throughout.

Turning to `C=C(c1ccc2c(c1)Cc1ccccc1-2)C1CCC2(CC1)COC(Nc1cccc(C(F)(F)F)c1)OO2` (centres undefined), the result in series [1] was Active. In addition, in series [5], the result was inactive. Also, the logP in series [2] turned out to be 7.25. For the same molecule, the Activity in series [3] and in series [4] was 100% in each case.

In the case of `C=C(c1ccc2c(c1)Cc1ccccc1-2)C1CCC2(CC1)COC(Nc1ccc(Cl)cc1)OO2` (centres undefined), the result in series [1] was Active. The logP in series [2] was determined as 6.88. Besides, in series [3], the Activity stood at 100%.

As to `C=C(c1ccc2ccccc2c1)C1CCC2(CC1)COC(Nc1ccccc1-c1ccccc1)OO2` (centres undefined), the outcome in series [1] was Active. The lipophilicity (logP) in series [2] turned out to be 7.26. The Activity in series [3] and in series [4] was 100% each time.

Consider `C=C(c1ccc2c(c1)Cc1ccccc1-2)C1CCC2(CC1)COC(Nc1ccccc1-c1ccccc1)OO2` (centres undefined), for which the outcome in series [1] was inactive. In series [2], this molecule returned a lipophilicity (logP) of 8. Moreover, the Activity in series [3] worked out at 100%.

With `C=C(c1ccc2ccc3ccccc3c2c1)C1CCC2(CC1)COC(Nc1ccccc1-c1ccccc1)OO2` (centres undefined), the result in series [1] was Active. The outcome in series [5] was inactive. Besides, the logP in series [2] stood at 8.26. For the same molecule, the Activity in series [3] came to 100%; in series [4], 74.36%.

For `C=C(c1ccc2ccc3ccccc3c2c1)C1CCC2(CC1)COC(Nc1ccc(OC)cc1)OO2` (centres undefined), the result in series [1] was Active. In addition, the lipophilicity (logP) in series [2] came to 6.46. Besides, the Activity in series [3] and in series [4] was 100% throughout.

As to `C=C(c1ccc2ccccc2c1)C1CCC2(CC1)COC(Nc1ccc(C)cc1)OO2` (centres undefined), the outcome in series [1] was Active. Also, the logP in series [2] amounted to 6.08. The Activity in series [3] and in series [4] was 100% in each case.

Regarding `C=C(c1ccc2ccc3ccccc3c2c1)C1CCC2(CC1)COC(Nc1ccc(F)cc1)OO2` (centres undefined), the outcome in series [1] was Active. The molecule also showed a lipophilicity (logP) in series [2] of 6.74. Besides, the Activity in series [3] and in series [4] was 100% in each case.

For the molecule `C=C(c1ccc2c(c1)Cc1ccccc1-2)C1CCC2(CC1)COC(Nc1ccccc1)OO2` (centres undefined), the outcome in series [1] was Active. In series [2], this molecule had a logP of 6.33. Moreover, the Activity in series [3] and in series [4] was 100% throughout.
